Data set [1] has as its system T. b. rhodesiense bloodstream form trypomastigotes (STIB 900). Description: In vitro growth inhibition of T. b. rhodesiense bloodstream form trypomastigotes. In kind it is cell-based, Trypanosoma b. rhodesiense. Conditions: for IC50: Trypanosoma brucei, RHODESIENSE|STIB900, read-out: T.b.rhod. IC-50; for SI (T.b.rhod.): SI = IC50 in L6 cells / IC50 in T.b. rhodesiense; for activity designation against T.b. rhodesiense: TDR criteria on IC50; for reduction of anti-HAT activity compared to 3-nitrotriazole counterpart: 2-nitroimidazole analog vs 3-nitrotriazole counterpart (13 vs 9; 14 vs 11).

The test system of data set [2] is T. cruzi amastigotes (Tulahuen C4) in infected L6 myoblasts. Description: In vitro growth inhibition of T. cruzi amastigotes in infected L6 myoblasts. In kind it is cell-based. The conditions noted are these: for IC50: Trypanosoma cruzi, TULAHUEN, L6, read-out: T. cruzi IC-50; for reduction of antichagasic activity compared to 5: compared to compound 5; for reduction of antichagasic activity compared to 3-nitrotriazole counterpart: 2-nitroimidazole analog vs 3-nitrotriazole counterpart (13 vs 9; 14 vs 11).

For data set [3], the system named is L. donovani axenic amastigotes (MHOM-ET-67/L82). Description: In vitro growth inhibition of axenically cultured L. donovani amastigotes. The data set is classed as cell-based, Leishmania donovani. Conditions: for IC50: Leishmania donovani, read-out: L.don. axen. IC-50; for SI (L.don. axen.): SI = IC50 in L6 cells / IC50 in L. donovani.
A short description of data set [4]: Cytotoxicity assessment using L6 cells. In kind it is cell-based. Conditions: rat, L6 cells (rat skeletal myoblasts). The essentials:
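Rat skeletal myoblasts (L6) were tested for growth inhibition as the host-cell toxicity counterpart to the parasite assays. IC50 was calculated by linear regression from sigmoidal dose-inhibition curves. Values are means of two independent assays, varying by less than ±50%.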

As to `Cl.Cl.O=[N+]([O-])c1ncn(CCCN2CCN(Cc3ccc(C(F)(F)F)cc3)CC2)n1` [Compound 1], the IC50 was 1.38 µM in data set [1], 0.34 µM in data set [2], 58.1 µM in data set [3] and over 191 µM in data set [4]. Further, in data set [3], the “SI (L.don. axen.)” value is over 3.
Take `Cl.Cl.O=[N+]([O-])c1ncn(CCCCN2CCN(Cc3ccc(C(F)(F)F)cc3)CC2)n1` [Compound 2]: in data set [1], the “SI (T.b.rhod.)” value worked out at 99 and the IC50 was 1.2 µM. In addition, in data set [2], the IC50 came out at 0.412 µM. In data set [3], the IC50 came to 44.5 µM and the “SI (L.don. axen.)” value was 3.
The corresponding values for `Cl.Cl.O=[N+]([O-])c1ncn(CCCN2CCN(c3ccc(C(F)(F)F)cc3)CC2)n1` [Compound 3] are 10, 5.33 µM, 0.04 µM, 25.9 µM and 2.
For the compound `Cl.Cl.O=[N+]([O-])c1ncn(CCCN2CCN(c3ncccn3)CC2)n1` [Compound 4, 2-{4-[3-(3-nitro-1H-1,2,4-triazol-1-yl)propyl]piperazin-1-yl}pyrimidine dihydrochloride], the “reduction of antichagasic activity compared to 5” value in data set [2] is 2 fold.
On the same count and under the same terms, the value for `O=[N+]([O-])c1ncn(CCCN2CCN(c3ccncc3)CC2)n1` [Compound 6, 1-[3-(3-nitro-1H-1,2,4-triazol-1-yl)propyl]-4-(pyridin-4-yl)piperazine] was “more than 10 fold”.
On to `Cl.Cl.Cl.Cl.O=[N+]([O-])c1ncn(CCCN2CCN(c3ccc(Cl)c(Cl)c3)CC2)n1` [Compound 7, 1-(3,4-dichlorophenyl)-4-[3-(3-nitro-1H-1,2,4-triazol-1-yl)propyl]piperazine dihydrochloride], for which the “activity designation against T.b. rhodesiense” value in data set [1] is “active”.
`COc1ccc(N2CCN(CCCn3cnc([N+](=O)[O-])n3)CC2)cc1` [Compound 9, 1-(4-methoxyphenyl)-4-[3-(3-nitro-1H-1,2,4-triazol-1-yl)propyl]piperazine dihydro-chloride] came in with an IC50 in data set [4] of 125 µM.
Regarding `COc1ccc(N2CCN(CCCn3ccnc3[N+](=O)[O-])CC2)cc1.Cl.Cl` [Compound 13, 1-(4-methoxyphenyl)-4-[3-(2-nitro-1H-imidazol-1-yl)propyl]piperazine dihydro-chloride], the “reduction of anti-HAT activity compared to 3-nitrotriazole counterpart” value in data set [1] is on record as about 2 fold. In data set [2], the “reduction of antichagasic activity compared to 3-nitrotriazole counterpart” value is “about 62 fold”.
As for `Cl.Cl.Cl.Cl.O=[N+]([O-])c1nccn1CCCN1CCN(Cc2ccc(Cl)c(Cl)c2)CC1` [Compound 14, 1-[(3,4-dichlorophenyl)methyl]-4-[3-(2-nitro-1H-imidazol-1-yl)propyl]piperazine dihydrochloride], the “reduction of anti-HAT activity compared to 3-nitrotriazole counterpart” value in data set [1] is recorded as about 14 fold. Also, the “reduction of antichagasic activity compared to 3-nitrotriazole counterpart” value in data set [2] is given as “about 33 fold”.
As for `O=[N+]([O-])c1ncn(CCCNc2nc3ccc(Cl)cc3s2)n1` [Compound 15, 6-chloro-N-[3-(3-nitro-1H-1,2,4-triazol-1-yl)propyl]-1,3-benzothiazol-2-amine], the “activity designation against T.b. rhodesiense” value in data set [1] is “active”. For the same compound, the “activity designation against L. donovani” value in data set [3] (TDR criteria on IC50) was “moderately active (IC50 = 1.0-6.0 μM)”.
Turning to `O=[N+]([O-])c1ncn(CCCCNc2nc3ccc(Cl)cc3s2)n1` [Compound 17, 6-chloro-N-[4-(3-nitro-1H-1,2,4-triazol-1-yl)butyl]-1,3-benzothiazol-2-amine], the “activity designation against T.b. rhodesiense” value in data set [1] is on record as “active”.
Turning to `O=[N+]([O-])c1nccn1CCCCNc1nc2ccc(Cl)cc2s1` [Compound 20, 6-chloro-N-[4-(2-nitro-1H-imidazol-1-yl)butyl]-1,3-benzothiazol-2-amine], the IC50 in data set [3] turned out to be 7.3 µM.

Values taken from article PMC3873001 (Bioorganic & medicinal chemistry, 2013).
